Results: ChEMBL document CHEMBL1955823, “Imidazo[1,2-a]pyrazines as novel PI3K inhibitors” (Bioorg Med Chem Lett, 2012)

Columns and labels:
[1] = target: Serine/threonine-protein kinase pim-1 (Homo sapiens) (UniProt P11309); assay: Inhibition of PIM1 at 5 to 10 uM
[2] = target: Dual specificity mitogen-activated protein kinase kinase 1 (Homo sapiens) (UniProt Q02750); assay: Inhibition of MEK1 at 5 to 10 uM
[3] = target: Ribosomal protein S6 kinase alpha-1 (Homo sapiens) (UniProt Q15418); assay: Inhibition of RPS6KA1 at 5 to 10 uM
[4] = target: T1, Serine/threonine-protein kinase 4 (Homo sapiens) (UniProt Q13043); assay: Inhibition of MST1 at 5 to 10 uM
T1 sequence (whole entry): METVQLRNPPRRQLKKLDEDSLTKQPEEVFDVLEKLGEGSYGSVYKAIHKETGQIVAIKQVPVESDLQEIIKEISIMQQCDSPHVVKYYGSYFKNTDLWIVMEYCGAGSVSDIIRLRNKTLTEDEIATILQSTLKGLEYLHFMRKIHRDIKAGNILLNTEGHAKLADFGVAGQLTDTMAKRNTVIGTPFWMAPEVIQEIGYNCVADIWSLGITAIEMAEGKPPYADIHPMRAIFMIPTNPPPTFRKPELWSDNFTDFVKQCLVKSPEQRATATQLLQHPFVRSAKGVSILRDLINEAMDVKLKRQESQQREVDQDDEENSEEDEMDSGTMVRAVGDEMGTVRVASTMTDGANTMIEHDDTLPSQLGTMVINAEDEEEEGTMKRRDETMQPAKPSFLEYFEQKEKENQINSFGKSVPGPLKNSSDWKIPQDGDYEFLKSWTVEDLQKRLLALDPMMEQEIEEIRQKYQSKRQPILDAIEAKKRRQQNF

[5] = system: Serine/threonine-protein kinase B-raf (Homo sapiens), P15056 [V600E]; assay: Inhibition of BRAF V600E mutant at 5 to 10 uM
[6] = target: Focal adhesion kinase 1 (Homo sapiens) (UniProt Q05397); assay: Inhibition of FAK at 5 to 10 uM
[7] = target: Dual specificity tyrosine-phosphorylation-regulated kinase 1A (Homo sapiens) (UniProt Q13627); assay: Inhibition of DYRK1A at 5 to 10 uM
[8] = target: Serine/threonine-protein kinase mTOR (Homo sapiens, UniProt P42345); assay: Inhibition of mTOR
Summary of the method: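 mTOR (FRAP1) kinase assay using GFP-4E-BP1 substrate and a Tb-labelled anti-phospho-4E-BP1 (Thr46) antibody in a TR-FRET format, under the manufacturer's conditions; averages of two independent experiments run in duplicate.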

[9] = Inhibition of PDGFR at 5 to 10 uM
[10] = target: RAC-alpha serine/threonine-protein kinase (Homo sapiens) (UniProt P31749); assay: Inhibition of AKT1 at 5 to 10 uM
[11] = target: T2, PI3-kinase p110-alpha/p85-alpha (Homo sapiens, UniProt P42336); assay: Inhibition of human PI3K p110alpha/p85alpha; assay type: protein-complex assay; settings: read-out: Ki(app)
[12] = target: Hepatocyte growth factor receptor (Homo sapiens) (UniProt P08581); assay: Inhibition of MET at 5 to 10 uM
[13] = target: Receptor-type tyrosine-protein kinase FLT3 (Homo sapiens) (UniProt P36888); assay: Inhibition of FLT3 at 5 to 10 uM
[14] = target: PI3-kinase p110-delta/p85-alpha (Homo sapiens, UniProt O00329); assay: Inhibition of human PI3K p110delta/p85alpha; assay type: protein-complex assay; settings: read-out: Ki(app)
[15] = target: Mast/stem cell growth factor receptor Kit (Homo sapiens) (UniProt P10721); assay: Inhibition of KIT at 5 to 10 uM
[16] = target: Casein kinase I isoform alpha (Homo sapiens) (UniProt P48729); assay: Inhibition of CK1alpha1 at 5 to 10 uM
[17] = target: Insulin-like growth factor 1 receptor (Homo sapiens) (UniProt P08069); assay: Inhibition of IGF1-R at 5 to 10 uM
[18] = target: T2, PI3-kinase p110-alpha/p85-alpha; assay: Inhibition of PI3K p110alpha/p85alpha-mediated AKT1 phosphorylation at Ser473 in human U2OS cells; assay type: cell-based
Summary of the method: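 Endogenous phospho-Akt1 (Ser473) measured in U2OS osteosarcoma cells kept in 0.1% FBS and then serum-stimulated; read-out by cell-based ELISA with femto chemiluminescent substrate.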

[19] = target: Fibroblast growth factor receptor 1 (Homo sapiens) (UniProt P11362); assay: Inhibition of FGF-R1 at 5 to 10 uM
[20] = target: Insulin receptor (Homo sapiens) (UniProt P06213); assay: Inhibition of INS-R at 5 to 10 uM
[21] = target: T3, NUAK family SNF1-like kinase 1 (Homo sapiens) (UniProt O60285); assay: Inhibition of ARK5 at 5 to 10 uM
T3 sequence (whole entry): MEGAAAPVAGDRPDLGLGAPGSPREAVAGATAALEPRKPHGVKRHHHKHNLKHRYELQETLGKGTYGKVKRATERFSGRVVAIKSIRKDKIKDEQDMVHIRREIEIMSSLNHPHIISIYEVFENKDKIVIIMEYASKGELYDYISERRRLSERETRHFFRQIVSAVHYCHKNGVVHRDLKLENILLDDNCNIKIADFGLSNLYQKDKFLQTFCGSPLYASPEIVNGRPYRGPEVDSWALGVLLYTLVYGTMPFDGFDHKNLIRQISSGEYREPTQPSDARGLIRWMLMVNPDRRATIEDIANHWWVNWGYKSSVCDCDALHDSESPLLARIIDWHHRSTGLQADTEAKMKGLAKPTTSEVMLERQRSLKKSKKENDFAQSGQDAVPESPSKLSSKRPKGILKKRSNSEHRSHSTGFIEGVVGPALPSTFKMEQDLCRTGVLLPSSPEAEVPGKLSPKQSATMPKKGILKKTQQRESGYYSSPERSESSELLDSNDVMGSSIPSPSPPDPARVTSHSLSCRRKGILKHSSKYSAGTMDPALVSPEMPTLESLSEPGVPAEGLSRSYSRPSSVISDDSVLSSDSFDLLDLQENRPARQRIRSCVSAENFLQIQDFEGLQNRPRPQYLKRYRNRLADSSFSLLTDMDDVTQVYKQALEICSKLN

[22] = target: Serine/threonine-protein kinase pim-2 (Homo sapiens) (UniProt Q9P1W9); assay: Inhibition of PIM2 at 5 to 10 uM
PI3K p110 beta/p85 alpha = PI3K p110 beta/p85 alpha (Homo sapiens, UniProt P42338); assay: Inhibition of human PI3K p110beta/p85alpha; assay type: protein-complex assay; settings: read-out: Ki(app)

Sequence of Fibroblast growth factor receptor 1 (Homo sapiens) (P11362 22-822 limits assumed): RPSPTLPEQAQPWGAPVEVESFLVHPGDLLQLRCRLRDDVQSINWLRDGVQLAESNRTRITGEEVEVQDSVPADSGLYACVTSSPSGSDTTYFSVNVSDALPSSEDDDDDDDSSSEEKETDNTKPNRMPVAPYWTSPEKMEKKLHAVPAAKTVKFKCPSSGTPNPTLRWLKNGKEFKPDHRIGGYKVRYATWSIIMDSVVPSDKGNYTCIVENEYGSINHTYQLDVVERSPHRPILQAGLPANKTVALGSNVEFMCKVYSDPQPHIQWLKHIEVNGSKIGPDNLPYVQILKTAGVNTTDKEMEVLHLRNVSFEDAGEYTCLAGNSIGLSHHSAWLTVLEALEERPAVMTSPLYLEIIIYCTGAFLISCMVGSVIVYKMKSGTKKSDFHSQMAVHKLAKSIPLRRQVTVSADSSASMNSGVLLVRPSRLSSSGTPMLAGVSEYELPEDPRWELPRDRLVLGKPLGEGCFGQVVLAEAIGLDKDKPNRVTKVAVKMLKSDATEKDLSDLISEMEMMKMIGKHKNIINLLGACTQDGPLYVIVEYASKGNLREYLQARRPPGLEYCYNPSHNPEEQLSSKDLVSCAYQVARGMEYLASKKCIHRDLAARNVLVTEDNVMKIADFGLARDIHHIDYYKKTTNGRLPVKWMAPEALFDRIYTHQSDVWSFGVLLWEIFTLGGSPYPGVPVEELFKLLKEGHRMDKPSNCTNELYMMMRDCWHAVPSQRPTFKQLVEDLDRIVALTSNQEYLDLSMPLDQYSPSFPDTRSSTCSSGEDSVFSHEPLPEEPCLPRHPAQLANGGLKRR
Sequence of Insulin-like growth factor 1 receptor (Homo sapiens) (P08069 31-736 limits assumed): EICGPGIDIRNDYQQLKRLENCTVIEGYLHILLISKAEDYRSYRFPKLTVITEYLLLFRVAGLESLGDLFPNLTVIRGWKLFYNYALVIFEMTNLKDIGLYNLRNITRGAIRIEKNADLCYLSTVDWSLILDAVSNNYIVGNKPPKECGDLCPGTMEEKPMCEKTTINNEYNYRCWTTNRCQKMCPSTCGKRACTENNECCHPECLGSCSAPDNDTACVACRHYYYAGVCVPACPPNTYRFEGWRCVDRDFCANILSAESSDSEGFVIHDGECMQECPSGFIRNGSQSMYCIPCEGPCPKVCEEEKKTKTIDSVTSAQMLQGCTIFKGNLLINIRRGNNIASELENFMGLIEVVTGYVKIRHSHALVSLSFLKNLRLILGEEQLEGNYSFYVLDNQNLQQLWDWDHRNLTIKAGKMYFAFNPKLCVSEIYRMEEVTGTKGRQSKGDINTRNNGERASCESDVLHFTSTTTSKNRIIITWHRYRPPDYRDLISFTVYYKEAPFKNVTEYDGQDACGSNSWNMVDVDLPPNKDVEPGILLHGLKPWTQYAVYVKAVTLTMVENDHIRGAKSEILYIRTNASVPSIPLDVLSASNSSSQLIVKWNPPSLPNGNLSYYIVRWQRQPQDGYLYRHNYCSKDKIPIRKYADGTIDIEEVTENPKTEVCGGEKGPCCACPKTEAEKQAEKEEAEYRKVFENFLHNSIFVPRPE
Sequence of Insulin-like growth factor 1 receptor (Homo sapiens) (P08069 741-1367 limits assumed): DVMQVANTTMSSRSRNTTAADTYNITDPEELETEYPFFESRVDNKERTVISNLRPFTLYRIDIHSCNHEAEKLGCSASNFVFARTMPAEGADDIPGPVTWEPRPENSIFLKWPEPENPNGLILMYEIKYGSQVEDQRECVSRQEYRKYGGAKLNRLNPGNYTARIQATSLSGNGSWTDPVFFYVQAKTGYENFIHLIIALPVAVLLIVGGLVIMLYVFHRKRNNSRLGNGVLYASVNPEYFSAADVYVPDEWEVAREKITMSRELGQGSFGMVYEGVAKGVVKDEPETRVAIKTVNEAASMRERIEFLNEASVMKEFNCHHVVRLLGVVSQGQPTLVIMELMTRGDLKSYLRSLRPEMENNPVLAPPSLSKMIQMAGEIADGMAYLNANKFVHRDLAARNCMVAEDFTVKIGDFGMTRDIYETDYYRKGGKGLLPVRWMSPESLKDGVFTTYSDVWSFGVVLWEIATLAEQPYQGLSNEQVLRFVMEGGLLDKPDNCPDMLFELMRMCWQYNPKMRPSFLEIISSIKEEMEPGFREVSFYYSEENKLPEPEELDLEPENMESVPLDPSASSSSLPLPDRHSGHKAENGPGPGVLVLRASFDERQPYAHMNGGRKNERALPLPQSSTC
Sequence of Receptor-type tyrosine-protein kinase FLT3 (Homo sapiens) (P36888 whole entry): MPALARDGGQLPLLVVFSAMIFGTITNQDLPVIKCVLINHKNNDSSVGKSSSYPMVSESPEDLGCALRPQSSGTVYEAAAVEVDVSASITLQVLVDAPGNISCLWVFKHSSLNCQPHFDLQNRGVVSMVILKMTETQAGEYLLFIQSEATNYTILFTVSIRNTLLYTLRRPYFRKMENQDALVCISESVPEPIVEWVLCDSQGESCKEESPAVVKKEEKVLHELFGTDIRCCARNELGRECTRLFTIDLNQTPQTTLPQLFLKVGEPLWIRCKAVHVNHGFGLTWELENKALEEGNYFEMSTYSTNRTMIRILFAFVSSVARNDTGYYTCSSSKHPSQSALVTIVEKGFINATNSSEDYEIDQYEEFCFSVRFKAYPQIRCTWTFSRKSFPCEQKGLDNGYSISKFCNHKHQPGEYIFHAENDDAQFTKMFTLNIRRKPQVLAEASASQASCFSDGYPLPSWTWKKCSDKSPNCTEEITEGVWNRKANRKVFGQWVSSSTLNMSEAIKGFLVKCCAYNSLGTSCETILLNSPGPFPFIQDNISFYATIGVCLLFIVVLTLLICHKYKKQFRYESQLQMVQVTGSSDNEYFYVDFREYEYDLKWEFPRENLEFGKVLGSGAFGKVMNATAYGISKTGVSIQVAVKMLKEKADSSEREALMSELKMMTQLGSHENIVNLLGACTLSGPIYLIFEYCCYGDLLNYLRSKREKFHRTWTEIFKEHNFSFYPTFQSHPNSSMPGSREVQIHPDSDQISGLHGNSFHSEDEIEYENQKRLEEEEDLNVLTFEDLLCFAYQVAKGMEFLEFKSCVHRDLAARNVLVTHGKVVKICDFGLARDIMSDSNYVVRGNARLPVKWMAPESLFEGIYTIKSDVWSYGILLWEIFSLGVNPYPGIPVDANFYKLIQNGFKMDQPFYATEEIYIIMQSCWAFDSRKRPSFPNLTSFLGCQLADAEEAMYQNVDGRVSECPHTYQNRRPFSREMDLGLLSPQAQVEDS
Sequence of Insulin receptor (Homo sapiens) (P06213 28-758 limits assumed): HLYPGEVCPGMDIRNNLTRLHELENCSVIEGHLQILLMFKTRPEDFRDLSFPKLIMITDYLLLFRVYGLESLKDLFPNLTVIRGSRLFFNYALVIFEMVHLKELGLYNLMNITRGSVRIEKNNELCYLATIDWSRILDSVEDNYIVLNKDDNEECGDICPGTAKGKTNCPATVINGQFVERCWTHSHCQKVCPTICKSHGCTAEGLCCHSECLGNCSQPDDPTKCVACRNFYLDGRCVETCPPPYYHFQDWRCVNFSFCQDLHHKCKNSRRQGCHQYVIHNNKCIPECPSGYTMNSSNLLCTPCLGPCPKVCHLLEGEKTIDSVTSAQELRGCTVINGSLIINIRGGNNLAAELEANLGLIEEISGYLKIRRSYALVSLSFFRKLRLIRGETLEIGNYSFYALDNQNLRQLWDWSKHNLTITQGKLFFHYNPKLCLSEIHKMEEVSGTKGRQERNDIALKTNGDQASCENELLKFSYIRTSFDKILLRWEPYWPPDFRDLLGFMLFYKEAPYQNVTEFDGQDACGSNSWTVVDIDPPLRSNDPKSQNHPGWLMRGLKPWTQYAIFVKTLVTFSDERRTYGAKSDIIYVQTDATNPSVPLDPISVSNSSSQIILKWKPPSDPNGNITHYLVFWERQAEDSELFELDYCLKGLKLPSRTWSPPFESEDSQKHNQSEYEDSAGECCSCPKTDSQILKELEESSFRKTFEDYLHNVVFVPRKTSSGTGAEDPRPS
Sequence of Insulin receptor (Homo sapiens) (P06213 763-1382 limits assumed): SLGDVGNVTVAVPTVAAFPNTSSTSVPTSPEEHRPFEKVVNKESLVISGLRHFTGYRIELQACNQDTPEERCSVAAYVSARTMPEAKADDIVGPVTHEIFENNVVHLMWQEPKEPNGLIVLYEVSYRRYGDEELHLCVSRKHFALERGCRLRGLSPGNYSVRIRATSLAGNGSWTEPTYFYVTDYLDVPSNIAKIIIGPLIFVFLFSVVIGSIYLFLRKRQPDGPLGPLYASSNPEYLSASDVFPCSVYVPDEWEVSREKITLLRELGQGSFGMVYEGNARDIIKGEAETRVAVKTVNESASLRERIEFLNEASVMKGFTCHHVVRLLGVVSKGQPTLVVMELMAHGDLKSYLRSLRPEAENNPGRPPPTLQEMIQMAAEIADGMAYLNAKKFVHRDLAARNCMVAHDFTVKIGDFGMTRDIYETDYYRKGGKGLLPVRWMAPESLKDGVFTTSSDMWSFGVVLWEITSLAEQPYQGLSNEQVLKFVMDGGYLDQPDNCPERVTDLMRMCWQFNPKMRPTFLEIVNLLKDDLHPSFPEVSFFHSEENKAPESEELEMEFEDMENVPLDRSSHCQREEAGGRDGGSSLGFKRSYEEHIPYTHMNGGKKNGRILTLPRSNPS
Sequence of RAC-alpha serine/threonine-protein kinase (Homo sapiens) (P31749 whole entry): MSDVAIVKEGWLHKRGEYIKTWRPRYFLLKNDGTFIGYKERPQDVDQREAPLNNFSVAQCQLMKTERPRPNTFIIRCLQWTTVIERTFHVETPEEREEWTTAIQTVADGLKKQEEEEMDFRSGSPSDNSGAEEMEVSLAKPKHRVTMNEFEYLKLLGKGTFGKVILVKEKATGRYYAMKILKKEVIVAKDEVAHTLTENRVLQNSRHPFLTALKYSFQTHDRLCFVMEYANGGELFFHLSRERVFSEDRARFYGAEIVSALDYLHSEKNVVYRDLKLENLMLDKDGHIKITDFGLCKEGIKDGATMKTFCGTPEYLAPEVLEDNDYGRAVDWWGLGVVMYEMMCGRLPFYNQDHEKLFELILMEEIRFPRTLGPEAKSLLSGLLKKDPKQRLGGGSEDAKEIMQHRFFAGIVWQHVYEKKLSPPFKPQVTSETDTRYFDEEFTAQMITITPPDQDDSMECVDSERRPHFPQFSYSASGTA

SMILES	inhibition [1] [%]	inhibition [2] [%]	inhibition [3] [%]	inhibition [4] [%]	inhibition [5] [%]	inhibition [6] [%]	inhibition [7] [%]	IC50 [8] [nM]	inhibition [9] [%]	inhibition [10] [%]	inhibition [12] [%]	inhibition [13] [%]	inhibition [15] [%]	inhibition [16] [%]	inhibition [17] [%]	inhibition [19] [%]	inhibition [20] [%]	inhibition [21] [%]	inhibition [22] [%]	Ki (PI3K p110 beta/p85 alpha) [nM]	other results
CS(=O)(=O)N1CCN(Cc2cn3c(C#N)c(-c4cccc5[nH]ncc45)nc(N4CCOCC4)c3n2)CC1	< 50	< 50	< 50	< 50	< 50	50	< 50	> 10000	< 50	50	< 50	< 50	< 50	< 50	< 50	< 50	50	< 50	< 50	> 500	Ki [11]: 410 nM; Ki [14]: 43 nM; EC50 [18]: 203 nM
CS(=O)(=O)N1CCN(Cc2cn3c(Cl)c(-c4cccc5[nH]ncc45)nc(N4CCOCC4)c3n2)CC1	< 50	< 50	< 50	< 50	< 50	50	< 50	> 10000	< 50	50	< 50	< 50	< 50	< 50	< 50	< 50	50	< 50	< 50	> 500	Ki [11]: 210 nM; Ki [14]: 65 nM; EC50 [18]: 495 nM
COCCCNC(=O)c1cn2cc(-c3cccc4[nH]ncc34)nc(N3CCOCC3)c2n1	< 50	< 50	< 50	< 50	< 50	50	< 50	> 10000	< 50	50	< 50	< 50	< 50	< 50	< 50	< 50	50	< 50	< 50	> 500	Ki [11]: 60 nM; Ki [14]: 2.8 nM; EC50 [18]: 114 nM

The next lines start with results.

inhibition [1] [%]	inhibition [2] [%]	inhibition [3] [%]	inhibition [4] [%]	inhibition [5] [%]	inhibition [6] [%]	inhibition [7] [%]	IC50 [8] [nM]	inhibition [9] [%]	inhibition [10] [%]	inhibition [12] [%]	inhibition [13] [%]	inhibition [15] [%]	inhibition [16] [%]	inhibition [17] [%]	inhibition [19] [%]	inhibition [20] [%]	inhibition [21] [%]	inhibition [22] [%]	Ki (PI3K p110 beta/p85 alpha) [nM]	SMILES	other results
< 50	< 50	< 50	< 50	< 50	50	< 50	> 10000	< 50	50	< 50	< 50	< 50	< 50	< 50	< 50	50	< 50	< 50	> 500	O=C(NCCN1CCOCC1)c1cn2cc(-c3cccc4[nH]ncc34)nc(N3CCOCC3)c2n1	Ki [11]: 65 nM; Ki [14]: 6.5 nM; EC50 [18]: 452 nM
< 50	< 50	< 50	< 50	< 50	50	< 50	> 10000	< 50	50	< 50	< 50	< 50	< 50	< 50	< 50	50	< 50	< 50	> 500	CN(C)CCCNC(=O)c1cn2cc(-c3cccc4[nH]ncc34)nc(N3CCOCC3)c2n1	Ki [11]: 44 nM; Ki [14]: 3.6 nM; EC50 [18]: 429 nM
< 50	< 50	< 50	< 50	< 50	50	< 50	> 10000	< 50	50	< 50	< 50	< 50	< 50	< 50	< 50	50	< 50	< 50	> 500	CNC(=O)c1cn2cc(-c3cccc4[nH]ncc34)nc(N3CCOCC3)c2n1	Ki [11]: 102 nM; Ki [14]: 17.1 nM; EC50 [18]: 600 nM
< 50	< 50	< 50	< 50	< 50	50	< 50	> 10000	< 50	< 50	< 50	< 50	< 50	< 50	< 50	< 50	50	< 50	< 50	> 500	CS(=O)(=O)N1CCN(Cc2cn3cc(-c4cccc5[nH]ncc45)nc(N4CCOCC4)c3n2)CC1	–
< 50	< 50	< 50	< 50	< 50	50	< 50	> 10000	< 50	50	< 50	< 50	< 50	< 50	< 50	< 50	50	< 50	< 50	> 500	CS(=O)(=O)N1CCN(Cc2nc3c(N4CCOCC4)nc(-c4cccc5[nH]ncc45)cn3c2Br)CC1	Ki [11]: 86 nM; Ki [14]: 8 nM; EC50 [18]: 208 nM
